Reference: ChEMBL document CHEMBL1136139, “The design, synthesis and evaluation of novel HIV-1 protease inhibitors with high potency against PI-resistant viral strains” (Bioorg Med Chem Lett, 2003)
pIC50: −log10 of the molar value.

Columns and labels:
[1] = target: Human immunodeficiency virus type 1 protease (Human immunodeficiency virus 1, UniProt Q72874); test: Inhibitory activity against HIV-1 Protease
Cytochrome P450 2D6 = Cytochrome P450 2D6 (Homo sapiens, UniProt P10635); test: Inhibition of human liver microsome Cytochrome P450 2D6; type: ADME, microsomes
[2] = Oral bioavailability in dog (dose 10 mg/kg); type: ADME, organism-based, Canis lupus familiaris; conditions: in vivo
In short: (§1)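 Dogs dosed both intravenously (2 mg/kg) and orally (10 mg/kg). Cmax, half-life, plasma clearance (mL/min/kg) and oral bioavailability (%) were derived from plasma drug levels. The study was IACUC-approved.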

Cytochrome P450 3A4 = Cytochrome P450 3A4 (Homo sapiens, UniProt P08684); test: Inhibition of human liver microsome Cytochrome P450 3A4
Cytochrome P450 2C9 = Cytochrome P450 2C9 (Homo sapiens, UniProt P11712); test: Inhibition of human liver microsome Cytochrome P450 2C9; type: ADME, microsomes
[3] = Plasma clearance after peroral administration at 10 mpk in dog; type: ADME, organism-based, Canis lupus familiaris; conditions: po, 10 mg/kg, read-out: Clp; in short: as §1
MT4 [4] = test: Ability to inhibit spread of viral infection in MT-4 human T-lymphoidcell infected by PI-resistant HIV-1 (strain Q-60C); type: functional; conditions: read-out: CIC95
In short: (§2)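 MT4 human T-lymphoid cells infected with HIV-1, either wild-type NL4-3 or engineered PI-resistant constructs (4X, K-60C, V-18C, Q-60C) carrying varied patterns of multiple PI resistance mutations; spread of infection in culture followed. Value is CIC95, the compound concentration inhibiting at least 95% of infectious viral spread relative to untreated virus control culture.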

MT4 [5] = test: Ability to inhibit spread of viral infection in MT-4 human T-lymphoidcell infected by PI-resistant HIV-1 (strain K-60C); type: functional; conditions: read-out: CIC95; in short: as §2
[6] = Half life period was determine after peroral administration at 10 mpk in dog; type: ADME, organism-based, Canis lupus familiaris; conditions: in vivo, po, 10 mg/kg; in short: as §1
[7] = In vitro intrinsic clearance in human liver microsome; type: ADME; conditions: liver microsomes
In short: (§3)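 The compound was incubated with liver microsomes from rat, dog, rhesus and human. Metabolic stability was expressed as intrinsic clearance scaled to mL/min/kg.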

MT4 [8] = test: Ability to inhibit spread of viral infection in MT-4 human T-lymphoidcell infected by wild-type HIV-1(strain NL4-3); type: functional; conditions: read-out: CIC95; in short: as §2
[9] = Cmax was determine after peroral administration at 10 mpk in dog; type: ADME, organism-based, Canis lupus familiaris; parameters: dose 10 mpk, route oral; conditions: in vivo, po, 10 mg/kg; in short: as §1
MT4 [10] = test: Ability to inhibit spread of viral infection in MT-4 human T-lymphoidcell infected by PI-resistant HIV-1 (strain V-18C); type: functional; conditions: read-out: CIC95; in short: as §2
MT4 [11] = test: Ability to inhibit spread of viral infection in MT-4 human T-lymphoidcell infected by PI-resistant HIV-1 (strain 4X Virus); type: functional; conditions: read-out: CIC95; in short: as §2
[12] = Intrinsic clearance in dog liver microsome; type: ADME, Canis lupus familiaris; conditions: liver microsomes; in short: as §3
[13] = Half life period was determine after peroral administration at 10 mpk in Rhesus; type: ADME, organism-based, Macaca mulatta; conditions: rhesus monkey, in vivo, po, 10 mg/kg
In short: (§4)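 Rhesus monkeys were given 10 mg/kg orally and 2 mg/kg intravenously. Cmax, half-life, AUC, plasma clearance (mL/min/kg) and bioavailability (%) were taken from plasma concentration profiles.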

[14] = Cmax was determine after peroral administration at 20 mpk in Rat; type: ADME, organism-based; parameters: dose 20 mpk, route oral; conditions: in vivo, po, 20 mg/kg
In short: (§5)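 Rats were dosed orally across 10–160 mg/kg (10, 20, 50, 160). The 10 mg/kg oral arm was paired with 5 mg/kg intravenous dosing. Cmax, AUC, half-life, plasma clearance (mL/min/kg) and bioavailability (%) were determined at each oral dose.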

[15] = Area under curve was determine after peroral administration at 20 mpk in Rat; type: ADME, organism-based; conditions: in vivo, po, 20 mg/kg; in short: as §5
[16] = Intrinsic clearance in rat liver microsome; type: ADME; conditions: liver microsomes; in short: as §3
[17] = Half life period was determine after peroral administration at 10 mpk in Rat; type: ADME, organism-based; conditions: in vivo, po, 10 mg/kg; in short: as §5
[18] = Oral bioavailability in Rhesus monkey (dose 10 mg/kg p.o.); type: ADME, organism-based, Macaca mulatta; conditions: in vivo; in short: as §4
Rattus norvegicus [19] = test: Plasma clearance after peroral administration at 10 mpk in Rat; type: ADME, organism-based; conditions: in vivo, po, 10 mg/kg; in short: as §5
[20] = Oral bioavailability after peroral administration at 50 mpk in Rat; type: ADME, organism-based; conditions: in vivo, 50 mg/kg; in short: as §5
[21] = Oral bioavailability after peroral administration at 20 mpk in Rat; type: ADME, organism-based; conditions: in vivo, 20 mg/kg; in short: as §5
Rhesus monkey [22] = test: Plasma clearance after peroral administration at 10 mpk in Rhesus; type: ADME, organism-based, Macaca mulatta; conditions: in vivo, po, 10 mg/kg; in short: as §4
[23] = Cmax was determine after peroral administration at 10 mpk in Rhesus; type: ADME, organism-based, Macaca mulatta; parameters: dose 10 mpk, route oral; conditions: rhesus monkey, in vivo, po, 10 mg/kg; in short: as §4
Rhesus monkey [24] = test: Area under curve was determine after peroral administration at 10 mpk in Rhesus; type: ADME, organism-based, Macaca mulatta; conditions: in vivo, po, 10 mg/kg; in short: as §4
[25] = Area under curve was determine after peroral administration at 160 mpk in Rat; type: ADME, organism-based; conditions: in vivo, po, 160 mg/kg; in short: as §5
[26] = Oral bioavailability after peroral administration at 160 mpk in Rat; type: ADME, organism-based; conditions: in vivo, 160 mg/kg; in short: as §5
[27] = Area under curve was determine after peroral administration at 50 mpk in Rat; type: ADME, organism-based; conditions: in vivo, po, 50 mg/kg; in short: as §5
[28] = Cmax was determine after peroral administration at 10 mpk in Rat; type: ADME, organism-based; parameters: dose 10 mpk, route oral; conditions: in vivo, po, 10 mg/kg; in short: as §5
[29] = Cmax was determine after peroral administration at 50 mpk in Rat; type: ADME, organism-based; parameters: dose 50 mpk, route oral; conditions: in vivo, po, 50 mg/kg; in short: as §5
Rattus norvegicus [30] = test: Area under curve was determine after peroral administration at 10 mpk in Rat; type: ADME, organism-based; conditions: in vivo, po, 10 mg/kg; in short: as §5
[31] = Oral bioavailability after peroral administration at 10 mpk in Rat; type: ADME, organism-based; conditions: in vivo, 10 mg/kg; in short: as §5
[32] = Intrinsic clearance in Rhesus liver microsome; type: ADME, Macaca mulatta; conditions: rhesus monkey, liver microsomes; in short: as §3
[33] = Cmax was determine after peroral administration at 160 mpk in Rat; type: ADME, organism-based; parameters: dose 160 mpk, route oral; conditions: in vivo, po, 160 mg/kg; in short: as §5

Chain of Cytochrome P450 2D6 (P10635 whole entry): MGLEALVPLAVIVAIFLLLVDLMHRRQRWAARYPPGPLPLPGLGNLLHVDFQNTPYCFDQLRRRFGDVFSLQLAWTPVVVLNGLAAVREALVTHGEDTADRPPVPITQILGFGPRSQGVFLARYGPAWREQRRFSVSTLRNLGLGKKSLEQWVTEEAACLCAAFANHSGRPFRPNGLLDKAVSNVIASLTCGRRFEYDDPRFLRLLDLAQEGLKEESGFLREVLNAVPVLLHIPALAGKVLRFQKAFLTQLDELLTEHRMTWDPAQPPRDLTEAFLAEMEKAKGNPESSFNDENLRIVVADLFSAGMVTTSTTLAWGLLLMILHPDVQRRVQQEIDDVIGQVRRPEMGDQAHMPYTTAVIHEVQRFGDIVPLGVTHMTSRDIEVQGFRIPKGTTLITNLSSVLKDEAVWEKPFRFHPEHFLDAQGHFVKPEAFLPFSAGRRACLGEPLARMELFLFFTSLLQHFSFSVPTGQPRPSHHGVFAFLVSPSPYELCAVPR
Chain of Cytochrome P450 3A4 (P08684 whole entry): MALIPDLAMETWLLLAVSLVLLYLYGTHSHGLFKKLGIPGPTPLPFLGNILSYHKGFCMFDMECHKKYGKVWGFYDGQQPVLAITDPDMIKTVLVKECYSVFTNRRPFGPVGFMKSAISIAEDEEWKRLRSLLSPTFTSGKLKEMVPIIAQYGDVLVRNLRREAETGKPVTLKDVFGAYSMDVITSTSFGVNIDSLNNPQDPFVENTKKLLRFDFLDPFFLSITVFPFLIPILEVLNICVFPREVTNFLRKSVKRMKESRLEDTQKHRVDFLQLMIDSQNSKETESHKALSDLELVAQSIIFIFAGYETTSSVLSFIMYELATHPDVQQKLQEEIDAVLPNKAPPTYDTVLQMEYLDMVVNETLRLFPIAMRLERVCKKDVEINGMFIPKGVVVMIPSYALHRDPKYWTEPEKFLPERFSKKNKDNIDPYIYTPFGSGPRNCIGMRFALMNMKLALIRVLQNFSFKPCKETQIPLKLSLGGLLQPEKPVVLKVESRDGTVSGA
Chain of Cytochrome P450 2C9 (P11712 whole entry): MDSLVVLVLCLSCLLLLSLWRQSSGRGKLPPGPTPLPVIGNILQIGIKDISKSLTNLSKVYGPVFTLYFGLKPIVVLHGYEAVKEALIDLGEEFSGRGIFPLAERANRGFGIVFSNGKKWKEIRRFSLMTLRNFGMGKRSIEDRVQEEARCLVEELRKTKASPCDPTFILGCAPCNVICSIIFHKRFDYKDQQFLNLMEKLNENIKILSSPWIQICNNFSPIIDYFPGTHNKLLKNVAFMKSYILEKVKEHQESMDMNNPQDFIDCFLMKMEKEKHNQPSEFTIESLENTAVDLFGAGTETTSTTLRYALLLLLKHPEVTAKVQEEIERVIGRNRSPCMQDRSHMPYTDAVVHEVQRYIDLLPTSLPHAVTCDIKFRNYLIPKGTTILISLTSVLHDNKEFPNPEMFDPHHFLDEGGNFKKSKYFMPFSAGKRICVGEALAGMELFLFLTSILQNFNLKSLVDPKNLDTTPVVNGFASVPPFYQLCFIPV

CC(C)(c1ncc(-c2cccnc2)o1)N1CCN(C[C@@H](O)C[C@@H](Cc2ccccc2)C(=O)N[C@H]2c3ccccc3OC[C@H]2O)[C@H](C(=O)NCC(F)(F)F)C1
pIC50 [1]: 10.40 | pIC50 (Cytochrome P450 2D6): 4.98 | bioavailability [2]: 10% | pIC50 (Cytochrome P450 3A4): 6.96 | pIC50 (Cytochrome P450 2C9): 4.48 | CL/F [3]: 21 mL/min/kg | IC95 (MT4 [4]): 31 nM | IC95 (MT4 [5]): 31 nM | half-life [6]: 1.57 h | CLint scaled [7]: 27 mL/min/kg | IC95 (MT4 [8]): ≤ 8 nM | Cmax [9]: 3800 nM | IC95 (MT4 [10]): 125 nM

O=C(N[C@H]1c2ccccc2OC[C@H]1O)[C@H](Cc1ccccc1)C[C@H](O)CN1CCN(Cc2ncc(-c3ccccn3)o2)C[C@H]1C(=O)NCC(F)(F)F
pIC50 [1]: 9.89 | IC95 (MT4 [11]): 31 nM | IC95 (MT4 [4]): 125 nM | IC95 (MT4 [8]): 23 nM | IC95 (MT4 [10]): 125 nM

COc1cncc(-c2cnc(C(C)(C)N3CCN(C[C@@H](O)C[C@@H](Cc4ccccc4)C(=O)N[C@H]4c5ccccc5OC[C@H]4O)[C@H](C(=O)NCC(F)(F)F)C3)o2)c1
CLint [12]: 67 mL/min/kg | pIC50 [1]: 10.70 | half-life [13]: 1.22 h | Cmax [14]: 370 nM | AUC [15]: 0.38 µM·h | pIC50 (Cytochrome P450 2D6): 5.06 | CLint [16]: 87 mL/min/kg | bioavailability [2]: 30% | half-life [17]: 0.433 h | pIC50 (Cytochrome P450 3A4): 7.40 | bioavailability [18]: 2.2% | pIC50 (Cytochrome P450 2C9): 4.52 | Clp (Rattus norvegicus [19]): 104 mL/min/kg | CL/F [3]: 18 mL/min/kg | bioavailability [20]: 40.5% | bioavailability [21]: 9.2% | Clp (Rhesus monkey [22]): 33 mL/min/kg | IC95 (MT4 [4]): 31 nM | Cmax [23]: 100 nM | AUC (Rhesus monkey [24]): 0.12 µM·h | AUC [25]: 15.7 µM·h | IC95 (MT4 [5]): 15 nM | half-life [6]: 1.02 h | bioavailability [26]: 47.2% | AUC [27]: 4.02 µM·h | Cmax [28]: 40 nM | Cmax [29]: 3060 nM | CLint scaled [7]: 13 mL/min/kg | IC95 (MT4 [8]): ≤ 8 nM | AUC (Rattus norvegicus [30]): 0.03 µM·h | bioavailability [31]: 1.5% | Cmax [9]: 4300 nM | CLint [32]: 120 mL/min/kg | IC95 (MT4 [10]): 15 nM | Cmax [33]: 6880 nM

O=C(N[C@H]1c2ccccc2OC[C@H]1O)[C@H](Cc1ccccc1)C[C@H](O)CN1CCN(Cc2ncc(-c3cccnc3)o2)C[C@H]1C(=O)NCC(F)(F)F
pIC50 [1]: 9.85 | IC95 (MT4 [11]): 62 nM | IC95 (MT4 [4]): 125 nM | IC95 (MT4 [5]): 125 nM | IC95 (MT4 [8]): 27 nM | IC95 (MT4 [10]): 250 nM

O=C(N[C@H]1c2ccccc2OC[C@H]1O)[C@H](Cc1ccccc1)C[C@H](O)CN1CCN(Cc2ncc(-c3ccncc3)o2)C[C@H]1C(=O)NCC(F)(F)F
pIC50 [1]: 10.00 | IC95 (MT4 [11]): 62 nM | IC95 (MT4 [4]): 250 nM | IC95 (MT4 [5]): 125 nM | IC95 (MT4 [8]): 23 nM | IC95 (MT4 [10]): 125 nM

O=C(N[C@H]1c2ccccc2OC[C@H]1O)[C@H](Cc1ccccc1)C[C@H](O)CN1CCN(Cc2ccc(-c3ccccn3)o2)C[C@H]1C(=O)NCC(F)(F)F
pIC50 [1]: 10.30 | IC95 (MT4 [4]): 15 nM | IC95 (MT4 [5]): 31 nM | IC95 (MT4 [8]): ≤ 8 nM | IC95 (MT4 [10]): 15 nM

CC(C)(c1ncc(-c2ccccn2)o1)N1CCN(C[C@@H](O)C[C@@H](Cc2ccccc2)C(=O)N[C@H]2c3ccccc3OC[C@H]2O)[C@H](C(=O)NCC(F)(F)F)C1
pIC50 [1]: 10.40 | pIC50 (Cytochrome P450 2D6): 4.65 | pIC50 (Cytochrome P450 3A4): 5.30 | pIC50 (Cytochrome P450 2C9): 4.55 | IC95 (MT4 [4]): 15 nM | IC95 (MT4 [5]): 31 nM | CLint scaled [7]: 500 mL/min/kg | IC95 (MT4 [8]): ≤ 8 nM | IC95 (MT4 [10]): 62 nM

CC(C)(c1ncc(-c2cnccc2Cl)o1)N1CCN(C[C@@H](O)C[C@@H](Cc2ccccc2)C(=O)N[C@H]2c3ccccc3OC[C@H]2O)[C@H](C(=O)NCC(F)(F)F)C1
pIC50 [1]: 10.70 | pIC50 (Cytochrome P450 2D6): 5.38 | bioavailability [2]: 8% | pIC50 (Cytochrome P450 3A4): 7.40 | pIC50 (Cytochrome P450 2C9): 4.68 | CL/F [3]: 19 mL/min/kg | IC95 (MT4 [5]): 16 nM | half-life [6]: 1.53 h | CLint scaled [7]: 35 mL/min/kg | IC95 (MT4 [8]): ≤ 8 nM | Cmax [9]: 1000 nM | IC95 (MT4 [10]): 31 nM

CC(C)(C)NC(=O)[C@@H]1CN(Cc2cccnc2)CCN1C[C@@H](O)C[C@@H](Cc1ccccc1)C(=O)N[C@H]1c2ccccc2C[C@H]1O
IC95 (MT4 [11]): 400 nM | IC95 (MT4 [4]): > 1000 nM | IC95 (MT4 [5]): > 1000 nM | IC95 (MT4 [8]): 50 nM | IC95 (MT4 [10]): > 1000 nM
